We go through 97 compounds from ChEMBL document CHEMBL4513216, “Probing the Open Global Health Chemical Diversity Library for Multistage-Active Starting Points for Next-Generation Antimalarials” (ACS Infect Dis, 2020).

A short description of this data set: Toxicity liver stage against HepG2, at 10uM. The format is cell-based. Also noted: test concentration 10 uM, cell line HepG2-A16-CD81EGFP. The following applies: human, HepG2-A16-CD81EGFP cells; read-out: INHIBITION
Summed up:
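Uninfected HepG2-A16-CD81EGFP cells, 3 × 10^3 per well, 1536-well, plated on prespotted compound at 10 μM final, parasite-free screening media added to match infected plates; puromycin 10 μM positive, DMSO 0.5% negative; run in parallel with 48 h PbLuc assay at 37 °C, 5% CO2; viability by CellTiter-Glo luminescence, normalized to controls.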
In the case of `CCOC(=O)c1sc(NC(=O)C(C)C)c(C#N)c1C`, the cytotoxicity at 10 µM was -15.9%.
Take `NC(=O)C1CCN(C(=O)Cc2cnc(-c3c(Cl)cccc3Cl)s2)CC1`: the cytotoxicity at 10 µM was -2.23%.
For the compound `COCCn1cc(CC(=O)Nc2c(C)nn(C)c2C)c2ccccc21`, the cytotoxicity at 10 µM worked out at 1.18%.
For the compound `Cc1csc(NC(=O)Cn2nc(C)ccc2=O)n1`, the cytotoxicity at 10 µM is -5.7%.
On to `O=C(NCCc1ccccc1)NCCN1CCC(c2cccs2)CC1`, for which the cytotoxicity at 10 µM is -4.16%.
Regarding `CC(C)(CO)CNC(=O)c1ccnn1-c1ccc2ccccn12`, the cytotoxicity at 10 µM worked out at 15.8%.
As to `COCCN1C(=O)C2(CCC(C(=O)Nc3ccccn3)CC2)N=C1C` (configuration not stated), the cytotoxicity at 10 µM was 10.7%.
In the case of `COc1cccc(CN2CCC3(CCN(c4ncc(C)cn4)C3)C2=O)c1` (configuration not stated), the cytotoxicity at 10 µM is -0.265%.
As for `Cc1ccc(C(=O)N2CC[C@@H]3[C@H]2CCC(=O)N3CC2CC2)o1`, the cytotoxicity at 10 µM was -0.419%.
Take `CN1C(=O)CC(c2cnn(C)c2)C12CCN(C(=O)c1ccc[nH]1)CC2` (configuration not stated): the cytotoxicity at 10 µM was 6.74%.
With `c1cc(CNCC2Cn3nncc3CO2)cs1` (configuration not stated), the cytotoxicity at 10 µM is 6.13%.
In the case of `COCc1nc2c(o1)CN(C(=O)NCc1ccccc1)C2`, the cytotoxicity at 10 µM came to 10.6%.
As for `CC(=O)N1CC2(CCN(C(=O)N(C)C)CC2)c2cc(C)ccc21`, the cytotoxicity at 10 µM was found to be 7.7%.
On to `Cc1noc2nc3c(c(C(=O)/N=c4\[nH]nc(C(C)C)s4)c12)CCC3`, for which the cytotoxicity at 10 µM was -6.53%.
Turning to `O=C(NCCCn1cccn1)c1nnc2ccccc2n1`, the cytotoxicity at 10 µM turned out to be 0.14%.
As for `CCN(CC)c1nc(C)cc(C(=O)Nc2cnn(CC)c2)n1`, the cytotoxicity at 10 µM was -16.4%.
Turning to `CCOCC(=O)N1CCC(C)(c2nccs2)CC1`, the cytotoxicity at 10 µM is 7.64%.
In the case of `Cn1nc(C2CNCCO2)cc1CCOc1cccc(C(F)(F)F)c1` (configuration not stated), the cytotoxicity at 10 µM is -1.02%.
For `Nc1nccc(C2CCCN2CCc2ccccc2)n1` (configuration not stated) the value was 3.38%; for `CN1CCN(c2ccc(F)cc2NC(=O)NCCn2ccnc2)CC1`, 1.69%; for `CC1CCN(S(=O)(=O)N2CCCN(CC3CCCO3)CC2)CC1` (configuration not stated), -5.15%.
For `CCN1CCCCC1C(=O)N1CCC(OCCOC)CC1` (configuration not stated) the value was -6.81%; for `NC(=O)CN1CCCN(C(=O)c2ccc(SC(F)F)cc2)CC1`, -6.08%; for `Cc1ccccc1CC(C)(C)NC(=O)COc1cccc(C(N)=O)c1`, 20.4%.
In the case of `CN(Cc1cnn(C)c1)C(=O)CCS(=O)(=O)c1ccc2c(c1)OCCO2`, the cytotoxicity at 10 µM was -17%.
For `FC(F)Oc1ccc(CN2CCOC3(CCOCC3)C2)cc1Cl` the value was -6.58%.
As to `COCC1CCCN(CCCc2cccc(OC)c2)C1` (configuration not stated), the cytotoxicity at 10 µM was 2.41%.
Under `CCc1sc(C(=O)NC2CC2)cc1C` stands 14.5%.
`O=C(NCCCn1nc2ccccn2c1=O)NCCC1CCC1`: the cytotoxicity at 10 µM amounted to 5.47%.
For the compound `NC(=O)CCC1CCCN(c2ccc3c(Cl)ccnc3c2F)C1` (configuration not stated), the cytotoxicity at 10 µM came to 29.6%.
Regarding `CCc1nnc2n1CC(CNCC1CCCC1)CC2` (configuration not stated), the cytotoxicity at 10 µM was -3.98%.
`O=C(Nc1ccnc2ccnn12)c1ccc(N2CCC(O)CC2)cc1`: the cytotoxicity at 10 µM stood at 53.4%.
For `CC(NCCCC#N)c1ccc(-c2cccnc2)cc1` (configuration not stated), the cytotoxicity at 10 µM was 11.3%.
`COCCN(c1ccncc1)S(=O)(=O)c1cc(C)cc(F)c1`: the cytotoxicity at 10 µM came out at 7.83%.
In the case of `Cn1cc(NC(=O)Nc2cccc3cccnc23)ccc1=O`, the cytotoxicity at 10 µM was -9.22%.
For `CN1CCN(C(=O)c2occc2CN2C(=O)Cc3ccccc32)CC1`, the cytotoxicity at 10 µM was -1.89%.
With `CC(C)c1noc(C(C)S(=O)(=O)CC(=O)N2CCCC2)n1` (configuration not stated), the cytotoxicity at 10 µM worked out at 4.23%.
Under `CS(=O)(=O)Cc1ccc(C(=O)Nc2ccc3c(c2)C(=O)NC3)cc1` stands 10.8%; under `CC(C)c1noc(CCNC(=O)N2CCSC(C(C)C)C2)n1` (configuration not stated), -2.65%; under `CC(C)Sc1ccc(C(C)NC(=O)CNS(C)(=O)=O)cc1` (configuration not stated), 3.92%.
Turning to `CCc1cnc(CNC(=O)N2CCCC(C(=O)NC)C2)s1` (configuration not stated), the cytotoxicity at 10 µM amounted to 19.8%.
As to `CC(CCc1ccccc1)N1CCC(C(=O)Nc2cnccn2)CC1` (configuration not stated), the cytotoxicity at 10 µM was found to be 13.2%.
For `CCS(=O)(=O)N(C)CCCNC(=O)c1cc(Cl)cc2cccnc12` the value was 15%; for `CC(NC(=O)NCc1cccnc1N(C)C)c1cccs1` (configuration not stated), 1.76%.
For `Cc1ccc(OCc2nnc(SCC3CCCN(C)C3)o2)cc1` (configuration not stated), the cytotoxicity at 10 µM was -3.73%.
Regarding `O=C(CN1CCSCC1c1ccccc1)N1CCCC1` (configuration not stated), the cytotoxicity at 10 µM turned out to be 7.34%.
Under `O=C(c1cc[nH]n1)N1CCCC1C1CCN(Cc2ccccc2)CC1` (configuration not stated) stands 1.98%.
For the compound `O=C(N1CCCC1)N1CCn2c(Cn3cccn3)cnc2C1`, the cytotoxicity at 10 µM is -69.1%.
On to `Cc1nc(NCC2CC2)nc2c1COCC21CCNC1` (configuration not stated), for which the cytotoxicity at 10 µM was -72.8%.
Under `COc1cccc2c1OCC(Cc1cc(C(N)=O)ccn1)C2` (configuration not stated) stands 5.83%.
Turning to `CCc1oc(C(=O)NCCSc2ncn[nH]2)cc1CN1CCCC1`, the cytotoxicity at 10 µM is -5.25%.
Regarding `COCCn1cnnc1Cn1ccnc1-c1ccoc1`, the cytotoxicity at 10 µM is -2.66%.
Take `Cc1cc(F)ccc1N1CCC(N2C[C@@H](CN(C)C)[C@@H](CO)C2)CC1`: the cytotoxicity at 10 µM was -12.1%.
As to `CCn1ccnc1C1CCN(c2ncnc3ccsc23)CC1`, the cytotoxicity at 10 µM was 5.31%.
Regarding `Cc1cnccc1CN(C)C(=O)C(C)(C)NC(=O)c1cccs1`, the cytotoxicity at 10 µM came to 6.89%.
Take `Cn1nc(C2CCCN(Cc3ccsc3)C2)c2nccnc21` (configuration not stated): the cytotoxicity at 10 µM is -2.58%.
For `COc1ncc(CN2CC[C@@](C)(O)[C@H](Oc3cccc(F)c3)C2)cn1` the value was 1.68%; for `O=C(NC1CCN(C2CC2)CC1)N1CCN(c2cnccn2)CC1`, -6.97%; for `Cc1noc(C)c1CCC(=O)N1CCCN(CC(N)=O)CC1`, -12.4%.
With `O=C(CN1CCCC(Cn2cncn2)C1)NCCC1=CCCCC1` (configuration not stated), the cytotoxicity at 10 µM was -3.33%.
As for `COc1ccccc1OCCNC1CCCN(Cc2noc(C)n2)C1` (configuration not stated), the cytotoxicity at 10 µM is -19.1%.
For `CCN(Cc1ccc2c(c1)OCO2)C(=O)Cn1cccnc1=O` the value was -2.27%.
As for `CCN(Cc1ccc2c(c1)OCCO2)C(=O)Cn1cccnc1=O`, the cytotoxicity at 10 µM is -5.1%.
Under `CCc1nc(CN2CCCN(Cc3nnc(C4CC4)o3)CC2)no1` stands -9.26%.
As to `O=C(c1ccc2c(c1)OCCO2)N1CCCC(n2ccnc2)C1` (configuration not stated), the cytotoxicity at 10 µM is -16.3%.
Under `Cc1cc(C)n(CC2CCCN2Cc2nc(N)c3ccccc3n2)n1` (configuration not stated) stands -11.7%; under `Cc1cnn(CC2CCCN2Cc2noc(C3CC3)n2)c1` (configuration not stated), -17.3%; under `Cc1cc(C)cc(OCCN2CCn3c(C)nnc3C2)c1`, -9.08%.
For `CC(C)c1cc(NC(=O)c2ccc(C(=O)NC(C)(C)C)cc2)[nH]n1` the value was -0.164%.
For `Cn1ccc(CN2CCC(c3ccccc3)CC2)cc1=O` the value was -6.46%; for `Cc1cc(C(=O)N2CCCCC2C)ccc1NCCCO` (configuration not stated), -4.35%.
On to `Cc1ccc(C)c(OCCN2CCC(N3CCNC3=O)CC2)c1`, for which the cytotoxicity at 10 µM was 1.85%.
For the compound `CCc1nc(CN2CCCN(C(=O)C(C)n3cncn3)CC2)cs1` (configuration not stated), the cytotoxicity at 10 µM was -7.26%.
Under `COc1cc(S(=O)(=O)N2CCCc3ccccc32)cc(C(=O)O)c1OC` stands 1.8%; under `Cc1cnn(CC2CCCCN2CCCS(N)(=O)=O)c1` (configuration not stated), 4.02%.
On to `CC(C)Oc1ncccc1CNC(=O)c1ccco1`, for which the cytotoxicity at 10 µM came out at 1.32%.
`Cc1cc(C(=O)N2CCCC2Cn2nc(C)cc2C)on1` (configuration not stated): the cytotoxicity at 10 µM was -8.21%.
Consider `COc1ccc(Cl)cc1CC(=O)N1CCN(CCO)CC1`, for which the cytotoxicity at 10 µM was -9.51%.
Turning to `CCN1CCN(C2CCN(Cc3nc4ccccc4o3)CC2)C1=O`, the cytotoxicity at 10 µM amounted to 5.61%.
As to `Cc1cnn(CCNCC(=O)NCC2(c3ccccc3)CCC2)c1`, the cytotoxicity at 10 µM amounted to 5.87%.
Under `CC1c2ncc(COCc3ccccn3)n2CCN1C1CCCC1` (configuration not stated) stands 12.8%; under `Cc1ccc2c(n1)N(CCn1cccn1)CCN(C(=O)NC1CC1)C2`, -4.58%.
With `CN(Cc1ccncc1)C1COC2(CCN(c3ncc(F)cn3)CC2)C1` (configuration not stated), the cytotoxicity at 10 µM amounted to 6.95%.
Take `O=C([C@H]1CN(Cc2ccncc2)C[C@H]2OCC[C@@H]12)N1CCCCO1`: the cytotoxicity at 10 µM was found to be 9.01%.
As to `CO[C@@H]1CCN(c2nnc(C)s2)C[C@@H]1Cc1ccccc1`, the cytotoxicity at 10 µM amounted to 10.5%.
Consider `Fc1cnc(N2CC[C@@H]3OC(COCc4cccnc4)CC[C@@H]32)nc1` (some centres not stated), for which the cytotoxicity at 10 µM came out at 9.94%.
As to `O=C(c1ccccc1)N1CCO[C@@H]2CN(c3cnccn3)C[C@@H]2C1`, the cytotoxicity at 10 µM was 0.442%.
Under `O=C(c1ccncc1)N1CCOC2(COCCN(c3cncnc3)C2)C1` (configuration not stated) stands 8.58%; under `CC(C)N1[C@@H](C(=O)NCCN(C)C)C[C@H]2CN(c3ncccn3)C[C@H]21`, 8.73%.
With `CN(C)c1ncnc2c1CCN(CC1CCCC1)CC2`, the cytotoxicity at 10 µM is 1.03%.
For `COCCN1CCO[C@@H]2CN(C(=O)COc3ccc(C)cc3)C[C@@H]2C1`, the cytotoxicity at 10 µM is -0.572%.
For `COCC1CC2(CCN(CC3CC3)CC2)CN1Cc1csc(C)n1` (configuration not stated), the cytotoxicity at 10 µM came to 4.26%.
Under `Cn1ccc(CN2CCC3(CC2)CC(Nc2ccccn2)CO3)n1` (configuration not stated) stands -1.19%.
For `Cc1ccc2c(n1)N(CCN(C)C)CCN(C(=O)c1cscn1)C2`, the cytotoxicity at 10 µM is -72.7%.
As to `CCC1=N[C@@]2(CC[C@@H]3CN(Cc4ccccc4C)C[C@@H]32)C(=O)N1`, the cytotoxicity at 10 µM came out at 8.4%.
Consider `O=S1(=O)NC(=CSCc2ccccc2)Nc2ccccc21`, for which the cytotoxicity at 10 µM worked out at 0.603%.
Regarding `Cc1cc(C(=O)N2C[C@@H]3CC[C@H]2CN(C(=O)c2ccncc2)C3)cs1`, the cytotoxicity at 10 µM is -2.56%.
